PLK1 kinase inh – blocks human PLK1 kinase activity; inhibition, % at 10 µM; P53350; AID 619; recombinant PLK1 kinase, TR-FRET peptide phosphorylation; hit rate 0.53% among 97,000;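 active means inhibition of 50% or more in the single-concentration screen; inactive means inhibition below 50%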;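 further: 0% = DMSO max control and 100% = H-89 dihydrochloride min control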
Rev-RRE block – disrupts HIV-1 Rev binding to RRE RNA; inhibition, % at 8 µM; hit rate 0.79% among 97,000; Rev peptide-RRE RNA binding, FRET; AID 704;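 active means inhibition above the screen-wide mean plus 3 SD, cut at about 35% in these data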;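 further: 0% = median DMSO wells and 100% = median Neomycin B control wells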
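Test system: Cy5-tagged RRE RNA duplex with fluorescein-tagged Rev peptide; Probe or stimulus: labelled Rev peptide; Schedule: 5 min preincubation and 15 min binding, 25 °C; Signal: FRET fluorescence readout; Evaluation: % inhibition from 671/540 nm acceptor-to-donor ratio, scaled between controls; Control set: DMSO and neomycin B.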
FAK inh – FAK (human) kinase inhibition. Q05397. biochemical FAK kinase activity assay. inhibition, %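 (tested at 7 µM)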. hit rate 0.84% among 97,000. AID 727; in the data active means inhibition above about 19%;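 further: 0% = DMSO and 100% = reference compound high control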
EphB4 antag – EphB4-ephrin-B2 interaction antagonism. P54760. EphB4 LBD / TNYL-RAW-Alexa532 peptide, fluorescence polarization. inhibition, % at 7 µM. hit rate 0.15% among 97,000;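 active means inhibition above the screen-wide mean inhibition plus 3 SD, cut at about 15% in these data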;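 further: 0% = DMSO wells and 100% = excess unlabeled TNYL-RAW peptide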
DAT uptake mod – changed human dopamine transporter uptake under cocaine IC80; LLC-PK1 hDAT cells, [14C]-dopamine uptake with cocaine IC80; actives deviate in either direction; hit rate 1.3% among 110,000; B-score at 10 µM;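 active means Z score or B-score, a plate-position-corrected score, falls beyond the plate's 99.7% confidence bounds, in either direction; inactive means both scores lie inside the 99.7% bounds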;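 further: scored against the spread of the other compound wells on the same plate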
Plk1 PBD FP – Plk1 (human) PBD binding inhibition | P53350 | Plk1 PBD phosphopeptide binding, fluorescence polarization | inhibition, %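 (tested at about 20 µM)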 | hit rate 0.13% among 97,000; in the data active means inhibition above about 34%, passing the limit was not always enough
* hit, by the source's call; / = no result given; [ ] = dose if it differs, or a comment. The list is not random: actives were taken first. Their share in the collection is about 3.2%.

SMILES	PLK1 kinase inh	Rev-RRE block	FAK inh	EphB4 antag	DAT uptake mod	Plk1 PBD FP
Cc1nc(NCCc2ccccc2F)c(C#N)c(C)c1[N+](=O)[O-]	-20	16	0	5	-1	3
Cc1ccc(S(=O)(=O)NCC(C)NS(=O)(=O)c2ccc(C)cc2)cc1 (stereo unspecified)	-7	0	0	-4	-8.2*	-13
COc1ccc(OC)c(NC(=O)CSc2nnc(CCCO)n2-c2ccccc2)c1	-19	0	0	-2	2.9*	9
CC1=Nc2ccccc2/C1=C\c1nc(-c2ccc(F)cc2)oc1O	-12	52*	-1	15*	-0.54	-37
CSc1nc2nc(C)cc(-c3ccccc3)n2n1	-9	2	3	6	2.1	-16
CCC(C)NC(=O)c1ccccc1NC(=O)COc1ccc(OC)cc1 (stereo unspecified)	11	2	0	-9	0.4	-1
CCCCOc1[nH]c2nc(-c3ccco3)n(Cc3ccco3)c(=N)c2c1C#N	-12	55*	3	2	1.5	6
CC(C)=CCc1c(O)c(CC=C(C)C)c2c(c1O)-c1cc(O)c(O)cc1CC2	/	/	/	/	2.3	/
O=C(COC(=O)[C@H](Cc1ccccc1)NS(=O)(=O)c1ccccc1F)NC1CCCCC1	-4	5	0	4	1.3	14
N#C/C(=C/c1ccc(N2CCOCC2)o1)c1nc2ccccc2[nH]1	-98	136*[fluorescence artefact?]	4	-6	0.32	-234
CCOC(=O)/C(C#N)=C/Nc1ccccc1OC	-9	2	6	0	-8.2*	-21
CCO/N=C(\C)c1c(O)c(CC)c(-c2ccccc2)n(-c2ccccc2)c1=O	-13	0	4	-7	2.7*	14
O=C(c1ccccc1)N1CCCC(c2nc3c(nnn3Cc3ccccc3)c(=O)[nH]2)C1 (stereo unspecified)	-7	1	-1	0	2.2	-12
c1ccc(-c2oc3ncnc(NCCCn4ccnc4)c3c2-c2ccccc2)cc1	19	3	17	-2	2.7*	-16
COC(=O)c1[nH]c2cccc(Cl)c2c1NC(=O)CN(C)C1CCCCC1	-13	9	1	-2	0.11	-13
COc1cc(C2C3C(=O)N(c4ccc(F)cc4)C(=O)C3ON2c2ccccc2)ccc1O (stereo unspecified)	-20	3	6	0	-6.9*	-4
CCOc1cc(-c2c(C#N)c(N)nc3c2CCCC3C)ccc1O (stereo unspecified)	-2	9	0	0	2.4	2
COc1ccccc1NC(=S)N1CCC(c2nc3cc(C)c(C)cc3[nH]2)CC1	-4	-4	1	3	-2.3*	-2
Cc1ccc(C2CC(=O)N3CN(c4ccc(Br)cc4)CSC3=C2C#N)o1 (stereo unspecified)	-1	45*	5	3	-0.48	0
Brc1ccc2[nH]ncc2c1	51*	1	3	-7	0.91	-6
CN(C)c1ccc(C2N3CC4(C)CN2CC(C)(C3)C4O)cc1 (stereo unspecified)	62*	4	3	-12	-0.098	-19
CCN(CC)CCCNC(=O)c1cn(C)c2ccc(S(=O)(=O)N(C)C)cc2c1=O	/	/	/	/	-1.1	/
CC(C)(O)c1ccccc1CC[C@@H](SCC1(CC(=O)O)CC1)c1cccc(/C=C/c2ccc3ccc(Cl)cc3n2)c1	/	/	/	/	2.5	/
CC1CCCN(c2nc3c(c(=O)[nH]c(=O)n3C)n2CCSc2ncccn2)C1 (stereo unspecified)	/	/	/	/	0.049	/
CCN(CC)c1ccc(-n2cc3c(=O)n(C)c(=O)n(C)c3c2)cc1	/	/	/	/	0.34	/
SMILES	PLK1 kinase inh	Rev-RRE block	FAK inh	EphB4 antag	DAT uptake mod	Plk1 PBD FP
COc1ccccc1OCC(=O)Nc1ccc(S(=O)(=O)Nc2nc(C)cc(C)n2)cc1	-10	4	-2	5	3.5*	-37
Cc1ccc(NC2=CC(=O)C(=O)c3ccccc32)cc1	-8	4	26*	0	1.1	34
c1ccc(CSc2nnc(-c3ccco3)n2Cc2ccco2)cc1	-3	5	4	-2	-0.17	-18
C=CCn1c2ccccc2c2nnc(SCC(=O)Nc3c(C)n(C)n(-c4ccccc4)c3=O)nc21	4	-3	-6	-3	3*	-8
CCOC(=O)C1=C(C)N(CCCC(=O)O)C(=O)NC1c1ccccc1OC(=O)c1cccs1 (stereo unspecified)	/	/	/	/	-0.39	/
COc1ccccc1-n1c(N)c(C(=O)NCC2CCCO2)c2nc3ccccc3nc21 (stereo unspecified)	/	/	/	/	4.2*	/
CCOC(=O)C1=C(O)/C(=C/c2ccc(-c3ccccc3C(=O)O)o2)SC1=Nc1ccc(OC)cc1	31	89*[fluorescence artefact?]	-3	2	-0.84	-27
CN(C)c1ncc(C2=C(Cl)C(=O)C(N3CCCC3)=C(Cl)C2=O)s1	29	4	39*	1	-0.14	12
CCOc1ccc(NC(=O)C2CSC(c3ccncc3)=N2)cc1 (stereo unspecified)	/	/	/	/	-0.28	/
O=C1CSC(c2cn(-c3ccccc3)nc2-c2cccs2)N1CC1CCCO1 (stereo unspecified)	-6	5	1	3	2.7*	6
CCN1C(=O)c2cccc3c(S(=O)(=O)Nc4ncccc4C)ccc1c23	-3	9	-1	5	1.8	-14
O=C1SC(SCc2ccccc2)=N/C1=C\c1ccco1	-9	14	2	1	0.44	-15
CCN1CCN(CC(=O)NC2CCCC2)C(=O)C1=O	68*	8	-2	1	0.37	-22
CCOC(=O)c1ccc(NC(=S)NCCc2ccccc2)cc1	-10	0	-2	4	2	-4
CC(C)CC(CO)N1CCN(C(=O)c2cccc(C(F)(F)F)c2)CCC1=O (stereo unspecified)	/	/	/	/	0.54	/
FC(F)(F)c1cc(-c2ccc(Cl)cc2)nc2ncnn12	0	8	2	-2	-0.81	-7
NC(=O)C1=C[C@H](c2ccc(C(F)(F)F)cc2)C[C@H](OCCCCO)O1	/	/	/	/	-1.2	/
O=C(Nc1ccc2c(c1)OCO2)NC1(C(F)(F)F)Oc2ccccc2O1	-10	7	0	4	-3	22
Cc1cccc(CSc2nc(N)c(C#N)c(-c3cccs3)c2C#N)c1	-10	17	-1	17*	2.1	-5
CC(C)(C)C1CCC2(CC1)SCC(=O)N2c1ccccc1 (stereo unspecified)	-5	7	10	16*	-1.2	-2
C=CCNC(=O)c1c(CSc2ccc(Cl)cc2)noc1C(=O)NCc1ccccc1	/	/	/	/	0.99	/
